# An excerpt weighted towards active compounds, which were near 3.5% of everything screened.
# pPAFAH FP inh: pPAFAH (human) enzyme inhibition; Q13093; recombinant pPAFAH, FP-rhodamine probe fluorescence polarization; inhibition, % at 3.39 µM; 1.5% of 330,000 active; AID 463082;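 active = inhibition above the mean inhibition across the screen plus 3 SD, cut at about 25% in these data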;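 note: inhibitors block binding of the rhodamine activity-based probe so polarization drops; 0% = enzyme with DMSO and 100% = wells lacking pPAFAH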
# Target sequence (Q13093 whole entry, looked up): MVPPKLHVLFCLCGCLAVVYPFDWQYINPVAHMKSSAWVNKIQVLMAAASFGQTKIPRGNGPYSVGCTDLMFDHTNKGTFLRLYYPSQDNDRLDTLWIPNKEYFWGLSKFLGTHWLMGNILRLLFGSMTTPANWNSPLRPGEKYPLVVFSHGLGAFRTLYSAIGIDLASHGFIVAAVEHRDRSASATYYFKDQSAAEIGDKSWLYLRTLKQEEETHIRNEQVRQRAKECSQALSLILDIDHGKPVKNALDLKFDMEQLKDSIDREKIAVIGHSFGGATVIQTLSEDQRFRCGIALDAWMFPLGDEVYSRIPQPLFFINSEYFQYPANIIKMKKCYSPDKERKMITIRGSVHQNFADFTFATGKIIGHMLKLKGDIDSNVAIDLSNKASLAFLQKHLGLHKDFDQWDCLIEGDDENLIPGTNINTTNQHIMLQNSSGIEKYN
# PAFAH2 inh: inhibitors of human PAFAH2. 0.99% of 340,000 active. inhibition, % at 3.39 µM. recombinant PAFAH2, FP-rhodamine activity probe, fluorescence polarization;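 active = inhibition above the mean over all tested compounds plus 3 SD, cut at about 30% in these data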;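 note: inhibitors block probe labeling of enzyme so polarization drops; 0% = enzyme with DMSO and 100% = wells lacking PAFAH2 protein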
# PREPL inh: human PREPL enzyme inhibition. recombinant PREPL, fluorescence polarization activity-based probe. Q4J6C6. inhibition, % at 5.96 µM. 0.68% of 320,000 active; in the data active = inhibition above about 43%;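 note: 0% = enzyme with DMSO and 100% = wells lacking enzyme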
# PAFAH1B2 FP inh: PAFAH1B2 (human) inhibition. AID 492953. recombinant PAFAH1B2, FP-rhodamine activity probe, fluorescence polarization. P68402. 1.2% of 340,000 active. inhibition, % at 3.39 µM;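 active = inhibition above the mean of all tested compounds plus 3 SD, cut at about 24% in these data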;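 note: 0% = enzyme with DMSO and 100% = wells lacking PAFAH1B2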
# Apaf-1 inh: blocks human Apaf-1 apoptosome activity. O14727. reconstituted apoptosome caspase-3 activity, DEVD-Rh110 fluorescence. inhibition, % at 20 µM. 0.71% of 330,000 active; active = inhibition of at least 40% at 20 µM;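 note: plate controls were DMSO wells for no effect and DEVD-CHO caspase inhibitor wells for full effect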
#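 Assay system: Apoptosome proteins | Medium: pH 7.5 Hepes buffer with CHAPS, BSA, DTT | Also added: Cytochrome c and DEVD-Rh110 substrate | Times: 30 min plus 50 min, RT | Detection: Rhodamine 110 fluorescence at Ex 480/Em 540 nm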
# PAFAH1B3 inh: inhibitors of human PAFAH1B3. Q15102. AID 492972. recombinant PAFAH1B3, FP-rhodamine probe, fluorescence polarization. 0.28% of 340,000 active. inhibition, % at 3.39 µM;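 active = inhibition above the screen-wide average of all tested compounds plus 3 SD, cut at about 25% in these data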;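 note: 0% = enzyme with DMSO only and 100% = wells lacking PAFAH1B3 protein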
# The depositor's hits bear a star; x = no result shown.
SMILES,pPAFAH FP inh,PAFAH2 inh,PREPL inh,PAFAH1B2 FP inh,Apaf-1 inh,PAFAH1B3 inh
CC1CCCC(NC(=O)COC(=O)COc2ccc(Br)cc2)C1C (centres undefined),16,-4,6,18,2,4
COc1cc(CNCc2ccccn2)ccc1OCc1ccc(Cl)cc1Cl,12,2,39,9,19,7
Cc1ccc(CNS(=O)(=O)c2ccc3c(c2)NC(=O)CO3)cc1,3,-9,-5,26*,19,10
NC(=O)C1CCCN(C(=O)CCC(=O)c2cccs2)C1 (centres undefined),2,-2,18,4,-4,16
CC(OC(=O)c1cc(O)c2ccccc2c1O)C(=O)Nc1ccc(C(N)=O)cc1 (centres undefined),16,14,17,11,49*,14
CCOc1ccc(NC(=O)CSc2nncc(=O)n2N)cc1,3,-3,14,7,9,10
COc1cccc(NC(=O)C2C3CC4OC(=O)C2C4C3)c1 (centres undefined),3,5,14,1,-12,-6
O=C1CS/C(=C\S(=O)(=O)c2ccc(Cl)cc2)N1,4,1,-7,25*,2,-3
CC(OC(=O)c1cccc(-n2cnnn2)c1)C(=O)NC1(C#N)CCCCC1 (centres undefined),2,-4,4,0,-8,1
Cc1cn([C@H]2C[C@H](O)[C@@H](CCC(=O)NCc3ccco3)O2)c(=O)[nH]c1=O,x,1,x,3,x,9
Cn1ncc(Br)c1C(=O)NC1CCCCCC1,x,0,x,7,-3,1
CN(CCC#N)C(=O)COC(=O)c1c2c(nc3ccccc13)/C(=C/c1ccco1)CC2,27*,9,15,3,x,7
O=c1oc(-c2cccs2)nc2ccc(Br)cc12,-6,18,1,3,8,4
Cc1ccc(C)n1-c1ccc(C(=O)O)cc1,31*,x,6,x,1,x
CN(C1=C(NC(=O)c2ccccc2)C(=O)c2ccccc2C1=O)C1CCS(=O)(=O)C1 (centres undefined),14,38*,7,17,88*,51*
CC(C)c1ccc(N2C(=O)/C(=C/N(C)C)SC2=S)cc1,29*,11,8,15,2,12
Cc1ccc(S(=O)(=O)N2CCC(=O)N(C(COC(=O)Nc3ccccc3)Cc3ccccc3)CC2)cc1 (centres undefined),7,4,2,35*,25,6
CCOC(=O)C1CCN(C(=O)c2ccc(OCC(=O)Nc3ccc(OCC)cc3)c(OC)c2)CC1,5,6,7,2,3,-1
CC(=O)c1nn(-c2cccc(Br)c2)cc1C(=O)c1ccco1,25*,5,13,-4,7,8
O=C(Nc1cc(S(=O)(=O)N2CCCCC2)ccc1O)c1ccccc1NS(=O)(=O)c1ccc(F)c(F)c1,34*,48*,4,43*,23,-10
Nc1ccccc1-c1ccccc1N,3,8,4,-4,-8,7
O=S(=O)(Nc1cccc(-c2ccc(N3CCCCCC3)nn2)c1)c1cccc(F)c1,27*,5,-8,7,22,-3
CC1CCN(S(=O)(=O)c2nnc(NC(=O)c3ccccc3Br)s2)CC1,3,3,-2,28*,5,5
O=C(CSc1ccc(Cl)cc1)c1ccco1,29*,19,16,21,5,0
Cc1[nH][nH]c(=O)c1C(c1ccc(-c2ccccc2C(=O)O)o1)c1c(C)[nH][nH]c1=O,1,-4,6,8,x,8
SMILES,pPAFAH FP inh,PAFAH2 inh,PREPL inh,PAFAH1B2 FP inh,Apaf-1 inh,PAFAH1B3 inh
O=S(=O)(Nc1ccc(-c2cn3ccccc3n2)cc1)c1ccccc1,18,1,7,-4,11,5
COc1ccc(F)c(CN2CCCC(CNS(=O)(=O)c3cccc4cccnc34)C2)c1 (centres undefined),5,-2,6,4,0,1
Cc1cc(=O)oc2c3c(cc(OCC(=O)NCc4ccccc4)c12)OC(C)(C)CC3,33*,20,-10,10,11,15
CC(C)c1ccc(NS(=O)(=O)c2ccc(N3C(=O)CCC3=O)cc2)cc1,29*,5,-4,9,6,-2
COc1ccc(S(=O)(=O)Nc2cccc3c2O[C@H](CN(C)Cc2ccc(Cl)c(Cl)c2)[C@@H](C)CN([C@H](C)CO)C3=O)cc1,6,-2,24,-2,32,0
Cc1cc(C)n(-c2ccc(C(=O)NCC(=O)Nc3cc(Cl)ccc3Cl)cc2)n1,2,-1,-13,1,15,3
CC(C(=O)N1CCN(c2ccc([N+](=O)[O-])cc2)CC1)N1C(=O)C2CC=CCC2C1=O (centres undefined),-2,0,20,1,7,-3
Cc1cc(-c2nnc(-c3cccc(Cl)c3)o2)no1,0,-2,-3,6,-11,4
C/C(=N/OC(=O)C1CC1c1ccccc1)c1ccccc1 (centres undefined),13,32*,-3,46*,18,6
CN1CCN(CC/C=C2/c3ccccc3Sc3ccc(S(=O)(=O)N(C)C)cc32)CC1,25*,10,-55,0,39,6
Cc1nn(-c2ccccc2)c(C)c1NC(=O)COC(=O)Cc1cccc(C(F)(F)F)c1,7,8,-3,3,6,12
N#Cc1ccc(S(=O)(=O)N2CCc3[nH]c4ccc(F)cc4c3C2)cc1,13,8,0,38*,-6,5
Cc1ccc(C)c(N2CCN(c3ncccc3[N+](=O)[O-])CC2)c1,28*,2,8,4,9,6
CC1C/C(=N/N=C2/NC(=O)CS2)CC(C)(C)C1 (centres undefined),4,-5,-5,76*,-3,-4
COc1cc(CNCc2ccccn2)ccc1OCc1ccc(Cl)c(Cl)c1,4,3,49*,1,-15,4
CCOc1ccc(NS(=O)(=O)c2ccc(-c3cnc(C4CC4)o3)cc2)cc1,31*,0,-28,8,5,3
Cc1ccc(C(=O)NN2C(=O)c3ccc(S(=O)(=O)c4ccc(C(=O)O)cc4)cc3C2=O)cc1,-1,5,-5,24*,2,3
COc1ccc(C(=O)NCc2ccccc2CN2CCCC2)cc1S(=O)(=O)Nc1ccc(C)cc1,25*,2,12,8,28,2
CN(CC(=O)Nc1cccc(F)c1)CC(=O)N(C)c1c(N)n(Cc2ccccc2)c(=O)[nH]c1=O,-1,1,3,5,-2,8
COc1ccc(NC(=O)c2cc(-c3ccco3)nc3ccccc23)cc1S(=O)(=O)N1CCOCC1,-13,11,12,2,15,7
Cc1ccc(S(=O)(=O)N2CCC(=O)N(CCOCc3ccc(C(F)(F)F)cc3)CC2)cc1,30*,8,3,16,30,7
O=C(COC(=O)c1cccc(O)c1)Nc1ccc(S(=O)(=O)N2CCOCC2)cc1,1,2,0,-5,-9,5

# Screening data: PubChem, several laboratories
